pIC50, pKi: −log10 of the molar value. Activity calls are given as the source filed them. The rule behind the calls is not given here.

The target of series [1] is T1, Death-associated protein kinase 1 (Homo sapiens, UniProt P53355). Nature of the series: Inhibition of DAPK1 in HEK293 tau-BiFC cells assessed as reduction in forskolin-induced tau aggregation at 10 uM after 48 hrs by Hoechst staining based HCS analysis. The format is cell-based. The method in brief: (§1)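 HEK293 cells expressing tau-BiFC were exposed to compounds at 50, 10 and 1 μM with forskolin (30 μM) as the tau aggregation activator for 48 h. BiFC fluorescence intensity was quantified as the read-out. Data are mean ± SD.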
Target sequence in this assay (P53355 whole entry, looked up): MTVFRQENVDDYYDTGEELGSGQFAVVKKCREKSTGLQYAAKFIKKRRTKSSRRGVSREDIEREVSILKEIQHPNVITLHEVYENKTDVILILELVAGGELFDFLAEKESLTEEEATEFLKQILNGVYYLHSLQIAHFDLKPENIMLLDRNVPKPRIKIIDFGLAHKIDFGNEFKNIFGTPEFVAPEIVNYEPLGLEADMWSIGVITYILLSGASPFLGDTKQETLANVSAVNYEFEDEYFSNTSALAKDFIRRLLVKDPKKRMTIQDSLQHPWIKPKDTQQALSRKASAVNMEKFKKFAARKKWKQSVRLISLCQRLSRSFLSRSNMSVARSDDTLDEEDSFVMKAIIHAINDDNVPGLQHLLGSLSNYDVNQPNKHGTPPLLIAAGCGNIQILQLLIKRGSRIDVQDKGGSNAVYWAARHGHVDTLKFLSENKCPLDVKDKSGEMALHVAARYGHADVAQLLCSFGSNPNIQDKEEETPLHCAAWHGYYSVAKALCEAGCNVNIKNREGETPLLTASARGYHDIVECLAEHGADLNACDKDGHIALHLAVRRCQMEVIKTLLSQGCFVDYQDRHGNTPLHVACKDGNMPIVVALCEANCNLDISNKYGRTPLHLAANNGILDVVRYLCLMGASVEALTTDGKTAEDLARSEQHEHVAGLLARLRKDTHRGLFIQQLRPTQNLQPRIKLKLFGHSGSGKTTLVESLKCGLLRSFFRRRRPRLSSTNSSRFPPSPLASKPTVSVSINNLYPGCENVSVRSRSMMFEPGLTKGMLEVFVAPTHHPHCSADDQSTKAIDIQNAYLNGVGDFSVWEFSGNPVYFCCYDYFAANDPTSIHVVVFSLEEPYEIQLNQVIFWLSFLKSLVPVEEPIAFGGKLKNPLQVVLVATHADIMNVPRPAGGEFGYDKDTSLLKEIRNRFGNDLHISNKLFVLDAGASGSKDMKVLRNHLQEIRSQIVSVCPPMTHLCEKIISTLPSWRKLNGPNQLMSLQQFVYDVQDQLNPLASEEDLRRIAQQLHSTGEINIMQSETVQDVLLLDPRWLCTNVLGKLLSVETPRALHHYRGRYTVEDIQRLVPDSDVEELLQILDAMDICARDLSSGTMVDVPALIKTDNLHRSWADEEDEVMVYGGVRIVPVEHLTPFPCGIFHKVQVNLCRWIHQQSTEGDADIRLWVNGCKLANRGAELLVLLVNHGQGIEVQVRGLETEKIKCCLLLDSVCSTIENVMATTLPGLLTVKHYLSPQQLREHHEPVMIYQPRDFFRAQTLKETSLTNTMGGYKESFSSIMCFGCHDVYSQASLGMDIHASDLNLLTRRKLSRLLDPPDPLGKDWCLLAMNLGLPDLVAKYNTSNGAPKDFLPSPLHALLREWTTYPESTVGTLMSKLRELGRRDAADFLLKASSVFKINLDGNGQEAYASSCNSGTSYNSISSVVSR

In series [2] the target is T2, Macrophage colony-stimulating factor 1 receptor (Homo sapiens, UniProt P07333). In words: Inhibition of human CSF1R using poly[Glu:Tyr] (4:1) as substrate after 120 mins in presence of [gamma-33P]-ATP by filtration method.
T2 sequence (P07333 whole entry): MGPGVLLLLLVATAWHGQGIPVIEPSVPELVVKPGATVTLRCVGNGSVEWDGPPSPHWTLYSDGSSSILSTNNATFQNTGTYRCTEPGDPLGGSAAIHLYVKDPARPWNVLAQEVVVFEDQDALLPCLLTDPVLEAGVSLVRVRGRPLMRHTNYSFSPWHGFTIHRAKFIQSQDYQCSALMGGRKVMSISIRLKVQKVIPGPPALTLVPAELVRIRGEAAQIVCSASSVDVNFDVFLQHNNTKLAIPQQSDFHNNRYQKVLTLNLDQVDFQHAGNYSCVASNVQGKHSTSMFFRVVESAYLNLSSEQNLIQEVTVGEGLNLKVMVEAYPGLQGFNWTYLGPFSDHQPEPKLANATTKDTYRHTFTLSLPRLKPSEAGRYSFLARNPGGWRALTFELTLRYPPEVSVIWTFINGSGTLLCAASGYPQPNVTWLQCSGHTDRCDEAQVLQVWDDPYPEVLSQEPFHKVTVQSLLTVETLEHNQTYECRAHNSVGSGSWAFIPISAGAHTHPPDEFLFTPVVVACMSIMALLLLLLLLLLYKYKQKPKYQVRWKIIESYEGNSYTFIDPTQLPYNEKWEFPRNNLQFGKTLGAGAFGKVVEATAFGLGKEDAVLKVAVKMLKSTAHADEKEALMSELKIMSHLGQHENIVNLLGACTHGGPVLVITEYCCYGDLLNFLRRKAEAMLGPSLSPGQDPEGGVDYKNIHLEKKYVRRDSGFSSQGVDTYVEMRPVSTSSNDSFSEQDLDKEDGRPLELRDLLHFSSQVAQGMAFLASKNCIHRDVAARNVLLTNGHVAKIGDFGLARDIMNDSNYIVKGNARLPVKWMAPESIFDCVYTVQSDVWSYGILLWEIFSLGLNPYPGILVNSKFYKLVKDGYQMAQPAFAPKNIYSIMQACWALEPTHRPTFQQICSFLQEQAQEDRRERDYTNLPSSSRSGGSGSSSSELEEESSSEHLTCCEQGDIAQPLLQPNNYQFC
In series [3] the target is Platelet-derived growth factor receptor alpha (Homo sapiens) (UniProt P16234). In words: Inhibition of human PDGFRalpha at 10 uM using poly[Glu:Tyr] (4:1) as substrate after 120 mins [gamma-33P]-ATP by filtration method. The method in brief:
(§2)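 Radiometric kinase selectivity panel of 47 kinases, with compound at 10 μM. Data are means ± SD of two independent experiments.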

Series [4] deals with Serine/threonine-protein kinase pim-1 (Homo sapiens) (UniProt P11309). Nature of the series: Inhibition of human PIM1 at 10 uM using KKRNRTLTK as substrate after 120 mins [gamma-33P]-ATP by filtration method. The method in brief: as §2
Sequence of Serine/threonine-protein kinase pim-1 (Homo sapiens) (P11309 whole entry, looked up): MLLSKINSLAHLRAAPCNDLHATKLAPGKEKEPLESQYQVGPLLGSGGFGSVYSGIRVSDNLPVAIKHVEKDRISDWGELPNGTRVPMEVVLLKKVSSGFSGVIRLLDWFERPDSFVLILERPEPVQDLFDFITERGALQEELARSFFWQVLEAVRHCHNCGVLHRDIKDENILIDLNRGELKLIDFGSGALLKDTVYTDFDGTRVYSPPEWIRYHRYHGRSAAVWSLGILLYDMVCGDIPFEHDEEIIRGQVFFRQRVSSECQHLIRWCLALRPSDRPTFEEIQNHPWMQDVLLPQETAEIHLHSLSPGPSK
For series [5], the target named is T2, Macrophage colony-stimulating factor 1 receptor. Nature of the series: Inhibition of human CSF1R using poly[Glu:Tyr] (4:1) as substrate after 120 mins in presence of 100 uM [gamma-33P]-ATP by filtration method. The gist of the method:
(§3)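 CSF1R radiometric kinase assay with dose-response curves at 1, 10 and 100 μM ATP. IC50 was calculated at each ATP concentration, and Ki was derived.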

Series [6] addresses Tyrosine-protein kinase Lck (Homo sapiens) (UniProt P06239). Nature of the series: Inhibition of human LCK at 10 uM using poly[Glu:Tyr] (4:1) as substrate after 120 mins [gamma-33P]-ATP by filtration method. The gist of the method: as §2
In series [7] the target is Death-associated protein kinase 3 (Homo sapiens) (UniProt O43293). Nature of the series: Inhibition of human DAPK3 at 10 uM using KKLNRTLSFAEPG as substrate after 120 mins [gamma-33P]-ATP by filtration method. The gist of the method: as §2
Sequence of Death-associated protein kinase 3 (Homo sapiens) (O43293 whole entry, looked up): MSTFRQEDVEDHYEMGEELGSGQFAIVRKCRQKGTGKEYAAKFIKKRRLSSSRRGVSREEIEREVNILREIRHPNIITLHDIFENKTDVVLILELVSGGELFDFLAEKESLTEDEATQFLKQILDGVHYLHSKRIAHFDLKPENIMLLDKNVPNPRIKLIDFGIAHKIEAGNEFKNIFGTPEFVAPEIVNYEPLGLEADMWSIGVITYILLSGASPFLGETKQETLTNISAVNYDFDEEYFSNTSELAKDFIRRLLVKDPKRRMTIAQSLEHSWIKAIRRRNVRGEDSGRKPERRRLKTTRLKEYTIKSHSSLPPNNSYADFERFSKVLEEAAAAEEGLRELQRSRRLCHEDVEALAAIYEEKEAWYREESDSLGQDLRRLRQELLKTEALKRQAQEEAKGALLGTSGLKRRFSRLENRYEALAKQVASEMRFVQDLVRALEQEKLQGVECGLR
For series [8], the target named is T2, Macrophage colony-stimulating factor 1 receptor. Nature of the series: Inhibition of human CSF1R at 10 uM using poly[Glu:Tyr] (4:1) as substrate after 120 mins in presence of 10 uM [gamma-33P]-ATP by filtration method relative to control. The gist of the method:
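Radiometric HotSpot assay measuring substrate phosphorylation directly, with 10 μM ATP. Single-dose screen at 10 μM in duplicate, reported as mean % inhibition from two independent experiments.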

Series [9] addresses T1, Death-associated protein kinase 1. In words: Inhibition of DAPK1 in HEK293 tau-BiFC cells assessed as reduction in forskolin-induced tau aggregation at 50 uM after 48 hrs by Hoechst staining based HCS analysis. Type of series: cell-based. The method in brief: as §1
Target sequence in this assay (P53355 whole entry, looked up): as the sequence (P53355 whole entry, looked up) above
For series [10] the target is unchanged. Nature of the series: Inhibition of human DAPK1 (1 to 363 residues) using KKLNRTLSFAEPG as substrate after 120 mins in presence of 10 uM [gamma-33P]-ATP by filtration method. The gist of the method: (§4)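 Radiometric HotSpot assay with direct measurement of phosphorylated substrate at 10 μM ATP. IC50 was taken from a duplicate 10-dose series, 3-fold dilutions starting at 20 μM, reported as mean.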
Target sequence in this assay (P53355 whole entry): as the sequence (P53355 whole entry, looked up) above

For series [11] the target is unchanged. Nature of the series: Inhibition of human DAPK1 (1 to 363 residues) using KKLNRTLSFAEPG as substrate after 120 mins in presence of 100 uM [gamma-33P]-ATP by filtration method. The gist of the method: (§5)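 Dose-response curves were run at 1, 10 and 100 μM ATP, giving an IC50 at each ATP level; Ki was calculated.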
Target sequence in this assay (P53355 whole entry): as the sequence (P53355 whole entry, looked up) above
Series [12] has as its target T2, Macrophage colony-stimulating factor 1 receptor. In words: Inhibition of human CSF1R using poly[Glu:Tyr] (4:1) as substrate after 120 mins in presence of 1 uM [gamma-33P]-ATP by filtration method. The method in brief:
as §3

Series [13] concerns the target T1, Death-associated protein kinase 1. In words: Inhibition of human DAPK1 (1 to 363 residues) using KKLNRTLSFAEPG as substrate after 120 mins in presence of 1 uM [gamma-33P]-ATP by filtration method. The method in brief:
as §5
Target sequence in this assay (P53355 whole entry): as the sequence (P53355 whole entry, looked up) above

For series [14], the target named is Proto-oncogene tyrosine-protein kinase Src (Homo sapiens) (UniProt P12931). Nature of the series: Inhibition of human c-SRC at 10 uM using poly[Glu:Tyr] (4:1) as substrate after 120 mins [gamma-33P]-ATP by filtration method. The method in brief:
as §2

The target of series [15] is T1, Death-associated protein kinase 1. In words: Inhibition of DAPK1 in HEK293 tau-BiFC cells assessed as reduction in forskolin-induced tau aggregation at 16 uM after 48 hrs by Hoechst staining based HCS analysis relative to control. Type of series: cell-based. The gist of the method: (§6)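 HEK293 tau-BiFC cells were given forskolin (30 μM) and compound in a 5-dose series (1, 2, 4, 8, 16 μM) for 48 h. BiFC fluorescence was quantified and a cellular IC50 was derived from the series.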
Target sequence in this assay (P53355 whole entry, looked up): as above

The subject of the next series is BV-2. In words: Anti-neuroinflammatory activity in mouse BV2 cells assessed as inhibition of LPS-stimulated NO production at 10 uM preincubated for 1 hr followed by LPS stimulation for 23 hrs by Griess reagent based assay relative to control. Type of series: functional. The gist of the method: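 Mouse BV-2 microglia were stimulated with LPS, with or without compound at 10 μM, and NO production was measured. Values are means ± SD of five independent experiments.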

Series [16] concerns the target T2, Macrophage colony-stimulating factor 1 receptor. Nature of the series: Inhibition of human CSF1R using poly[Glu:Tyr] (4:1) as substrate after 120 mins in presence of 10 uM [gamma-33P]-ATP by filtration method. The gist of the method:
as §4

For series [17], the target named is Death-associated protein kinase 2 (Homo sapiens) (UniProt Q9UIK4). In words: Inhibition of human DAPK2 at 10 uM using KKLNRTLSFAEPG as substrate after 120 mins [gamma-33P]-ATP by filtration method. The gist of the method:
as §2

Series [18] deals with T1, Death-associated protein kinase 1. In words: Inhibition of human DAPK1 (1 to 363 residues) using KKLNRTLSFAEPG as substrate after 120 mins [gamma-33P]-ATP by filtration method. The method in brief: as §4
Target sequence in this assay (P53355 whole entry): as the sequence (P53355 whole entry, looked up) above
Series [19] has the same target. Nature of the series: Inhibition of DAPK1 in HEK293 tau-BiFC cells assessed as reduction in forskolin-induced tau aggregation after 48 hrs by Hoechst staining based HCS analysis. The format is cell-based. The method in brief:
as §6
Target sequence in this assay (P53355 whole entry): as the sequence (P53355 whole entry, looked up) above

Series [20] deals with Voltage-gated inwardly rectifying potassium channel KCNH2 (Homo sapiens, UniProt Q12809). In words: Inhibition of red tracer binding to human ERG expressed in membranes preincubated for 10 to 15 mins followed by tracer addition measured after 3 hrs by fluorescence polarization assay.
Series [21] addresses Calcium/calmodulin-dependent protein kinase type II subunit alpha (Homo sapiens) (UniProt Q9UQM7). Nature of the series: Inhibition of human CAMK2a at 10 uM using KKALRRQETVDAL as substrate after 120 mins [gamma-33P]-ATP by filtration method. The method in brief:
as §2

A short description of series [22]: Cytotoxicity against LPS-stimulated mouse BV2 cells assessed as cell viability at 10 uM after 24 hrs by MTT assay relative to control. As to conditions: read-out: Activity. Type of series: cell-based, BV-2. The gist of the method:
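BV-2 cell viability was measured in the presence of compound together with LPS and expressed relative to control. Values are means ± SD of five independent experiments.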

The nature of series [23]: Effective permeability of the compound at 12.5 uM after 4 hrs by PAMPA. The format is ADME. Particulars: read-out: Peff. The method in brief:
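BBB-PAMPA lipid membrane permeability was measured as effective permeability Pe (10^-6 cm/sec), with compound tested at 12.5 μM. Results are means ± SD of three independent experiments.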

Sequence of Death-associated protein kinase 2 (Homo sapiens) (Q9UIK4 whole entry, looked up): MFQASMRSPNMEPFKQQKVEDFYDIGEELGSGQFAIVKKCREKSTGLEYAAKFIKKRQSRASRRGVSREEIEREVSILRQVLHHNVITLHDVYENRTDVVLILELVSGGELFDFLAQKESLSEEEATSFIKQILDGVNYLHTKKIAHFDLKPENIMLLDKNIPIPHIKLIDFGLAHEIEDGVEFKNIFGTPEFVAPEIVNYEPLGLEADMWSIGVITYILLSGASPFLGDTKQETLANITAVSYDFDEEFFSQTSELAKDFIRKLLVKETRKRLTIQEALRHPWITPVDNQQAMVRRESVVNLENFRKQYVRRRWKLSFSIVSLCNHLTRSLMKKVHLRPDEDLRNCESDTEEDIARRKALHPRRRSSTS
Sequence of Proto-oncogene tyrosine-protein kinase Src (Homo sapiens) (P12931 2-536 limits assumed): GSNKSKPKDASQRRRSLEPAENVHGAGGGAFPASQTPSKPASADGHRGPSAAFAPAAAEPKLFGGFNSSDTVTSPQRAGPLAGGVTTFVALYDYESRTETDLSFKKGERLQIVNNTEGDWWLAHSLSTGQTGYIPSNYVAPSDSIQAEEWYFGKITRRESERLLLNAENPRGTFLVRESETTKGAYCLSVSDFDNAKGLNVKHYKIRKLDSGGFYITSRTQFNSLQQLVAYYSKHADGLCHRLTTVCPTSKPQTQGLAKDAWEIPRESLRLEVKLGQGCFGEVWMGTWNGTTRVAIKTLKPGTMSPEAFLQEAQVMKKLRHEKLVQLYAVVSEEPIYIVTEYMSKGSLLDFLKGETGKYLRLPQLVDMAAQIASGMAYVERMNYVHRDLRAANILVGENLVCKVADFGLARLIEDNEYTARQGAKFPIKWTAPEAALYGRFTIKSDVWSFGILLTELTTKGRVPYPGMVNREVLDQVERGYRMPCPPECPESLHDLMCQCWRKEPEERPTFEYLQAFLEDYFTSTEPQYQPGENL
Sequence of Calcium/calmodulin-dependent protein kinase type II subunit alpha (Homo sapiens) (Q9UQM7 whole entry): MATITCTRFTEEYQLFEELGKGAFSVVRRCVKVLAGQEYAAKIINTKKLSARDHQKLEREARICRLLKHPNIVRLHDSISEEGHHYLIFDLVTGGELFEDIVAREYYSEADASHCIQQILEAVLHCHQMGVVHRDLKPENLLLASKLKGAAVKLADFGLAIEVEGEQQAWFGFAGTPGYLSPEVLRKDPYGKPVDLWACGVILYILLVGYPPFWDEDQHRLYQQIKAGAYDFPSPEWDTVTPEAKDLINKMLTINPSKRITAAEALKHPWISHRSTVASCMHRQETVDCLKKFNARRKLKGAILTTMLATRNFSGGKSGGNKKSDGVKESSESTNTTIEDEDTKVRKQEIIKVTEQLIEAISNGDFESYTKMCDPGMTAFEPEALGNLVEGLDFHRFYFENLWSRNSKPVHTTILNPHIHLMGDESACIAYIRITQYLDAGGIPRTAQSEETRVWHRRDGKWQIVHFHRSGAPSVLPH

With `COc1ccc(Oc2nc(Nc3ccc(N4CCOCC4)nc3)ncc2NC(=O)c2cc(OC)cc(OC)c2)cc1`, the inhibition result in series [1], in series [6], in [9] and in series [14] was “Active” each time. Also, the results for the pKi in series [2] and in series [18] were 6.89 and 6.24, respectively. Besides, the inhibition entry in series [3], in [4], in series [7], in series [17] and in series [21] was “inactive” in each case. The pIC50 is 6.56 in series [5]; 5.90 in series [10]; 6.04 in series [11]; 7.16 in series [12]; 5.54 in [13]; 6.82 in series [16]. Besides, the values for the pIC50 in series [19] and in [20] were 5.30 and 4.77, respectively. The inhibition stood at 77.9% in series [8] and 100% in series [15]. The inhibition at 10 µM in the series with BV-2 was determined as 55%. The viability at 24 h, 10 µM in [22] is over 92%. Besides, the Papp at 4 h, 12.5 µM in series [23] was determined as 57 ×10⁻⁶ cm/s.

The values are drawn from ChEMBL document CHEMBL4382221, “First-in-class DAPK1/CSF1R dual inhibitors: Discovery of 3,5-dimethoxy-N-(4-(4-methoxyphenoxy)-2-((6-morpholinopyridin-3-yl)amino)pyrimidin-5-yl)benzamide as a potential anti-tauopathies agent” (Eur J Med Chem, 2019).
